Laboratory results taken from the array DNA melting data of Ke et al. (doi:10.1101/2024.01.08.574731).

Legend:
[1] = folding enthalpy; higher = less favourable; fluorescence melt of hairpins on a sequencing array, two-state fit; conditions: sodium 0.088 M
Procedure, shortened: (§1)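 On a sequenced MiSeq flow cell, library hairpins with annealed Cy3 and quencher oligos were imaged for Cy3 fluorescence in 2.5 °C steps up to 60 °C, in 50 mM Na-HEPES pH 8.0, 25 mM NaCl. Normalisation used pre-quench Cy3 and control constructs. Bootstrapped two-state fits gave melting temperature and folding enthalpy, combined by inverse variance across four replicates and with fitted temperatures raised by 9.35 °C to match UV melts.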

[2] = melting temperature; fluorescence melt of hairpins on a sequencing array, two-state fit, raised by 9.35 °C to match UV melts; conditions: sodium 0.088 M
Procedure, shortened: as §1

Row | Sequence | folding enthalpy [1] | Tm [2]
1 | GATCGTGAGACGATC ((((((...)))))) | -33.8 kcal/mol | 54 °C
2 | GTCAACGAAAGTTGAGAC ((((((....)))..))) | -12.2 kcal/mol | 43.3 °C
3 | GATCGATTGGTCGATC ((((((....)))))) | -37.6 kcal/mol | 53.2 °C
4 | GAGAGTGGAAACGCTCTC (((((.(....).))))) | -36.8 kcal/mol | 51.7 °C
5 | GCTAAGCGAAAGCGTTGC ((.(.((....)).).)) | -20 kcal/mol | 53.4 °C
6 | GCAATCGCGAAAGCGTGC (((..(((....)))))) | -12.5 kcal/mol | 44 °C
7 | GCGTACGGAAACATACGC (((((.(....).))))) | -33.8 kcal/mol | 46.8 °C
8 | GTGGGAGGAAACTCCTGC (..((((....))))..) | -17.4 kcal/mol | 37.8 °C
9 | GATCTAGCATAGATC ((((((...)))))) | -36.5 kcal/mol | 50.8 °C
10 | GAAGACGGAAACGCCTTC ((((.((....)).)))) | -26.5 kcal/mol | 45.6 °C
11 | GCTAGGCGAAAGCATAGC ((((.((....)).)))) | -32.7 kcal/mol | 64.6 °C
12 | GCTCTCGAAAGAGCTAGC ((((((....)))..))) | -15.5 kcal/mol | 50.3 °C
13 | GCACAGCGAAAGCTCCGC ((..(((....)))..)) | -9.89 kcal/mol | 28.1 °C
14 | GGTGCATCGAAAGATACC (((..(((....)))))) | -10.2 kcal/mol | 27.9 °C
15 | CGAGCGGAAACGCATTCG ((((((....)))..))) | -14.8 kcal/mol | 33.1 °C
16 | GACTTTACGAAAGTAGTC (((..(((....)))))) | -12.9 kcal/mol | 33.3 °C
17 | GAGCCCGGAAACGGGTTC ((.((((....)))).)) | -27 kcal/mol | 56.7 °C
18 | GCAGAACGAAAGTTTTGC (((.(((....))).))) | -40.9 kcal/mol | 52.1 °C
19 | GTTTTAGGAAACTAAAGC (.(((((....))))).) | -15 kcal/mol | 31.5 °C
20 | GATAACCGAAAGGTAATC (((.(((....))).))) | -21.2 kcal/mol | 40.2 °C
21 | GATTGGACGAAAGTCATC (((..(((....)))))) | -10.5 kcal/mol | 27 °C
22 | GCGTCAGCGAAAGCTCGC (((..(((....)))))) | -10.1 kcal/mol | 47.2 °C
23 | GTGTTTGCGAAAGCACAC (((..(((....)))))) | -20.2 kcal/mol | 45.9 °C

Row | Sequence | folding enthalpy [1] | Tm [2]
24 | GAGATACGAAAGTAACTC (((.(((....))).))) | -26 kcal/mol | 44.7 °C
25 | GGACTACGAAAGTACTCC (((.(((....))).))) | -13.3 kcal/mol | 34.9 °C
26 | GATCATCTAATGATC ((((((...)))))) | -34.5 kcal/mol | 47.2 °C
27 | GCCCAGGGAAACTTGGGC (((((.(....).))))) | -36.8 kcal/mol | 56.5 °C
28 | GTCGTCGGAAACGGTGAC (((..((....))..))) | -24 kcal/mol | 42.4 °C
29 | GAAACGGGAAACCATTTC ((((.((....)).)))) | -21.5 kcal/mol | 28.8 °C
30 | GGAAGCGAAAGCTTTTCC ((((((....)))..))) | -12.2 kcal/mol | 33.4 °C
31 | AAAACGAAAGTTTT (((((....))))) | -14.8 kcal/mol | 47.3 °C
32 | GTCGACCGAAAGGTGAC (((.(((....)))))) | -22.4 kcal/mol | 51.8 °C
33 | GATCACAAAGGTGATC ((((((....)))))) | -32.8 kcal/mol | 53.6 °C
34 | GGTACGCGAAAGCGCACC (((.(((....))).))) | -28.6 kcal/mol | 57.6 °C
35 | GATCCAAATTTGGATC ((((((....)))))) | -36.1 kcal/mol | 52.9 °C
36 | GTTTACGAAAGTAGAAC ((((((....))).))) | -11.3 kcal/mol | 27.2 °C
37 | GTTGTACGAAAGTAGAAC (((.(((....))).))) | -30.1 kcal/mol | 44 °C
38 | GCATACTCGAAAGAGTGC (((..(((....)))))) | -16.8 kcal/mol | 39 °C
39 | CGGGATCGGAAACGACCG (((..(((....)))))) | -22.6 kcal/mol | 40 °C
40 | GGAGGTACGAAAGTATCC (((..(((....)))))) | -13 kcal/mol | 32.9 °C
41 | GGTCCAGGAAACTGGGTC (..((((....))))..) | -15.3 kcal/mol | 39.5 °C
42 | GCAGCCGAAAGGCCTGC ((((((....))).))) | -25.5 kcal/mol | 61.3 °C
43 | GGCATTACGAAAGTAGCC (((..(((....)))))) | -21.8 kcal/mol | 43.1 °C
44 | GTGATGGAAACATCAC ((((((....)))))) | -41.8 kcal/mol | 56.7 °C
45 | GCCTGGGGAAACCCAGAC (.(((((....))))).) | -14.1 kcal/mol | 44.5 °C
46 | GGACGGGGAAACCTGTCC ((((.((....)).)))) | -44.5 kcal/mol | 56.8 °C
